Reference: ChEMBL document CHEMBL1143415, “Differential fungicidal activities of amphotericin B and voriconazole against Aspergillus species determined by microbroth methodology” (Antimicrob Agents Chemother, 2007)
Values after ≈ are worked out from the molar mass of the structure shown.

Key:
[1] = test system: Aspergillus flavus; test: Ratio of MFC for Aspergillus flavus isolate to MIC for Aspergillus flavus isolate; format: functional
Summary of the method: (§1)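 Per-isolate ratio of the XTT-based MFC (24 h post-wash regrowth, absorbance cutoff 0.01) to the 48 h CLSI M38-A MIC, taken as the median of two replicate experiments. A ratio of ≤4 was counted fungicidal and >4 fungistatic.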

[2] = test system: Aspergillus terreus; test: Antifungal activity against Aspergillus terreus ATCC MYA-3633 after 24 to 48 hrs by culture-based CFU method; format: functional
Summary of the method: (§2)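 Done after the 48 h M38-A MIC plates. Clear wells and the 0.5× MIC well were pipetted five times, and 20 μl or 100 μl was subcultured on Sabouraud dextrose agar for 24–48 h at 37°C before CFU counting. MFC = lowest concentration giving no growth for each volume.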

[3] = test system: Aspergillus fumigatus; test: Antifungal activity against Aspergillus fumigatus isolate after 24 hrs by microbroth colorimetric XTT method; format: functional, organism-based
Summary of the method: (§3)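 Done after the 48 h M38-A MIC plates. Clear wells and the 0.5× MIC well were aspirated, washed twice with 37°C saline, refilled with fresh RPMI, then incubated 24 h at 37°C. XTT (0.1 mg/ml) with menadione (25 μM), both final, was added for 2 h. A450/630 was read minus background from conidia-free wells. MFC = lowest concentration with absorbance <0.01, a cutoff set by ROC against microscopic growth.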

[4] = test system: Aspergillus fumigatus; test: Antifungal activity against Aspergillus fumigatus isolate after 8 hrs by microbroth colorimetric XTT method relative to control; format: functional
[5] = test system: Aspergillus fumigatus; test: Antifungal activity against Aspergillus fumigatus ATCC MYA-3626 after 24 hrs by microbroth colorimetric XTT method; format: functional; summary of the method: as §3
[6] = test system: Aspergillus flavus; test: Antifungal activity against Aspergillus flavus isolate at 100 CFU infectious rate after 24 hrs by culture-based CFU method; format: functional; summary of the method: as §2
[7] = test system: Aspergillus terreus; test: Antifungal activity against Aspergillus terreus isolate at 20 CFU infectious rate after 24 hrs by culture-based CFU method; format: functional; summary of the method: as §2
[8] = test system: Aspergillus terreus; test: Antifungal activity against Aspergillus terreus ATCC MYA-3633 after 48 hrs by CLSI M38-A microdilution method; format: functional
Summary of the method: (§4)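 CLSI M38-A broth microdilution. Conidia came from 5–7 d potato dextrose agar slants at 35°C, suspended in saline with 0.025% Tween 20 and counted by hemacytometer. Final inoculum was 0.5×10^4 to 5×10^4 CFU/ml in RPMI 1640 with MOPS, pH 7.0. Final drug ranges: amphotericin B 0.015–16 mg/liter, voriconazole 0.008–8 mg/liter. Plates ran 48 h at 37°C. MIC = lowest concentration with no visible growth. Duplicate plates; experiments done twice.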

[9] = test system: Aspergillus fumigatus; test: Ratio of MFC for Aspergillus fumigatus isolate to MIC for Aspergillus fumigatus isolate; format: functional; summary of the method: as §1
[10] = test system: Aspergillus flavus; test: Antifungal activity against Aspergillus flavus ATCC MYA-3631 after 24 to 48 hrs by culture-based CFU method; format: functional; summary of the method: as §2
[11] = test system: Aspergillus flavus; test: Antifungal activity against Aspergillus flavus isolate after 24 hrs by microbroth colorimetric XTT method; format: functional, organism-based; summary of the method: as §3
[12] = test system: Aspergillus flavus; test: Antifungal activity against Aspergillus flavus isolate after 8 hrs by microbroth colorimetric XTT method relative to control; format: functional
[13] = test system: Aspergillus fumigatus; test: Antifungal activity against Aspergillus fumigatus ATCC MYA-3626 after 24 to 48 hrs by culture-based CFU method; format: functional; summary of the method: as §2
[14] = test system: Aspergillus flavus; test: Antifungal activity against Aspergillus flavus ATCC MYA-3631 after 48 hrs by CLSI M38-A microdilution method; format: functional; summary of the method: as §4
[15] = test system: Aspergillus terreus; test: Antifungal activity against Aspergillus terreus isolate after 48 hrs by CLSI M38-A microdilution method; format: functional; summary of the method: as §4
[16] = test system: Aspergillus fumigatus; test: Antifungal activity against Aspergillus fumigatus isolate at 100 CFU infectious rate after 24 hrs by culture-based CFU method; format: functional; summary of the method: as §2
[17] = test system: Aspergillus terreus; test: Antifungal activity against Aspergillus terreus isolate after 8 hrs by microbroth colorimetric XTT method relative to control; format: functional
[18] = test system: Aspergillus fumigatus; test: Antifungal activity against Aspergillus fumigatus isolate after 48 hrs by CLSI M38-A microdilution method; format: functional
Summary of the method: (§5)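 CLSI M38-A broth microdilution in RPMI 1640 (L-glutamine, no bicarbonate, 0.165 M MOPS, pH 7.0). Conidia come from potato dextrose agar slants grown 5 to 7 days at 35°C, suspended in saline with 0.025% Tween 20 and counted by hemacytometer. Final inoculum 0.5 × 10^4 to 5 × 10^4 CFU/ml. Twofold dilutions in flat-bottom plates, 37°C for 48 h. MIC is the lowest concentration with no visible growth. Duplicate plates, two experiments.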

[19] = test system: Aspergillus terreus; test: Ratio of MFC for Aspergillus terreus isolate to MIC for Aspergillus terreus isolate; format: functional; summary of the method: as §1
[20] = test system: Aspergillus flavus; test: Antifungal activity against Aspergillus flavus isolate at 20 CFU infectious rate after 24 hrs by culture-based CFU method; format: functional; summary of the method: as §2
[21] = test system: Aspergillus terreus; test: Antifungal activity against Aspergillus terreus isolate after 24 hrs by microbroth colorimetric XTT method; format: functional, organism-based; summary of the method: as §3
[22] = test system: Aspergillus flavus; test: Antifungal activity against Aspergillus flavus isolate after 48 hrs by CLSI M38-A microdilution method; format: functional; summary of the method: as §4
[23] = test system: Aspergillus terreus; test: Antifungal activity against Aspergillus terreus isolate at 100 CFU infectious rate after 24 hrs by culture-based CFU method; format: functional; summary of the method: as §2
[24] = test system: Aspergillus terreus; test: Antifungal activity against Aspergillus terreus ATCC MYA-3633 after 24 hrs by microbroth colorimetric XTT method; format: functional; summary of the method: as §3
[25] = test system: Aspergillus fumigatus; test: Antifungal activity against Aspergillus fumigatus ATCC MYA-3626 after 48 hrs by CLSI M38-A microdilution method; format: functional; summary of the method: as §5
[26] = test system: Aspergillus flavus; test: Antifungal activity against Aspergillus flavus ATCC MYA-3631 after 24 hrs by microbroth colorimetric XTT method; format: functional; summary of the method: as §3
[27] = test system: Aspergillus fumigatus; test: Antifungal activity against Aspergillus fumigatus isolate at 20 CFU infectious rate after 24 hrs by culture-based CFU method; format: functional; summary of the method: as §2
[28] = test system: Aspergillus terreus; test: Antifungal activity against Aspergillus terreus isolate after 6 to 8 hrs by microbroth colorimetric XTT method relative to control; format: functional
[29] = test system: Aspergillus fumigatus; test: Antifungal activity against Aspergillus fumigatus isolate after 6 to 8 hrs by microbroth colorimetric XTT method relative to control; format: functional
[30] = test system: Aspergillus flavus; test: Antifungal activity against Aspergillus flavus isolate after 48 hrs by NCCLS M38-A broth microdilution method; format: functional; summary of the method: as §4
[31] = test system: Aspergillus fumigatus; test: Antifungal activity against Aspergillus fumigatus isolate after 48 hrs by NCCLS M38-A broth microdilution method; format: functional; summary of the method: as §4
[32] = test system: Aspergillus flavus; test: Antifungal activity against Aspergillus flavus isolate after 6 to 8 hrs by microbroth colorimetric XTT method relative to control; format: functional

| SMILES | MFC/MIC ratio [1] | MFC [2] | EC50 [3] | MFC [3] | MFC [5] | MFC [6] | MFC [7] | MIC [8] | MFC/MIC ratio [9] | MFC [10] | EC50 [11] | MFC [11] | MFC [13] | MIC [14] | MIC [15] | MFC [16] | MIC [18] | MFC/MIC ratio [19] | MFC [20] | EC50 [21] | further results |
| --- | --- | --- | --- | --- | --- | --- | --- | --- | --- | --- | --- | --- | --- | --- | --- | --- | --- | --- | --- | --- | --- |
| C[C@@H]1[C@H](O)[C@@H](C)/C=C/C=C/C=C/C=C/C=C/C=C/C=C/[C@H](O[C@@H]2O[C@H](C)[C@@H](O)[C@H](N)[C@@H]2O)C[C@@H]2O[C@](O)(C[C@@H](O)C[C@@H](O)[C@H](O)CC[C@@H](O)C[C@@H](O)CC(=O)O[C@H]1C)C[C@H](O)[C@H]2C(=O)O [AMPHOTERICIN B] | 2 | > 2 µg/mL | 0.95 µg/mL (≈ 1.03 µM) | 1 µg/mL (≈ 1.08 µM) | 1 µg/mL (≈ 1.08 µM) | 2 µg/mL (≈ 2.16 µM) | > 16 µg/mL | 2 µg/mL (≈ 2.16 µM) | 2 | 1 µg/mL (≈ 1.08 µM) | 1.1 µg/mL (≈ 1.19 µM) | 2 µg/mL (≈ 2.16 µM) | 1 µg/mL (≈ 1.08 µM) | 1 µg/mL (≈ 1.08 µM) | 2 µg/mL (≈ 2.16 µM) | 2 µg/mL (≈ 2.16 µM) | 1 µg/mL (≈ 1.08 µM) | 16 | 1 µg/mL (≈ 1.08 µM) | 9.55 µg/mL (≈ 10.3 µM) | Activity [4]: 16%; Activity [12]: 3%; Activity [17]: 3%; MFC [21]: > 16 µg/mL; MIC [22]: 1 µg/mL (≈ 1.08 µM); MFC [23]: > 16 µg/mL; MFC [24]: > 16 µg/mL; MIC [25]: 1 µg/mL (≈ 1.08 µM); MFC [26]: 2 µg/mL (≈ 2.16 µM); MFC [27]: 1 µg/mL (≈ 1.08 µM) |
| C[C@@H](c1ncncc1F)[C@](O)(Cn1cncn1)c1ccc(F)cc1F [VORICONAZOLE] | 4 | 2 µg/mL (≈ 5.73 µM) | 2.34 µg/mL (≈ 6.7 µM) | > 8 µg/mL | > 8 µg/mL | 1 µg/mL (≈ 2.86 µM) | 8 µg/mL (≈ 22.9 µM) | 0.5 µg/mL (≈ 1.43 µM) | > 16 | 0.5 µg/mL (≈ 1.43 µM) | 1.96 µg/mL (≈ 5.61 µM) | 4 µg/mL (≈ 11.5 µM) | > 4 µg/mL | 0.5 µg/mL (≈ 1.43 µM) | 1 µg/mL (≈ 2.86 µM) | > 8 µg/mL | 0.5 µg/mL (≈ 1.43 µM) | 8 | 0.5 µg/mL (≈ 1.43 µM) | 11.7 µg/mL (≈ 33.5 µM) | Activity [28]: 36%; Activity [29]: 14%; MFC90 [30]: 0.25 µg/mL (≈ 0.716 µM); MFC90 [31]: 0.25 µg/mL (≈ 0.716 µM); Activity [32]: 16%; MFC [21]: > 8 µg/mL; MIC [22]: 0.5 µg/mL (≈ 1.43 µM); MFC [23]: > 8 µg/mL; MFC [24]: > 8 µg/mL; MIC [25]: 1 µg/mL (≈ 2.86 µM); MFC [26]: > 4 µg/mL; MFC [27]: 2 µg/mL (≈ 5.73 µM) |
